Reference: ChEMBL document CHEMBL1132971, “New azolidinediones as inhibitors of protein tyrosine phosphatase 1B with antihyperglycemic properties” (J Med Chem, 2000)
Blank lines part the entries; values can stand above or below the compound they belong to.

What was measured:
[1] = test system: Mus musculus; assay: Evaluated for their ability to decrease plasma insulin levels in mouse at a dose 100 mg/kg/day. **p indicates <0.01; assay type: functional
How it was run: (§1)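 Mice dosed orally once daily for 4 days; plasma glucose and insulin measured and expressed as percent change versus a vehicle-treated group (mean ± SE, 4-6 mice/group). NS is generally less than -15% change. Significance is versus vehicle-treated mice.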

[2] = test system: Mus musculus; assay: Evaluated in vivo for their ability to decrease plasma glucose levels in diabetic C57BL/KsJ db/db mouse at a dose 100 mg/kg/day *p indicates <0.05; assay type: functional
How it was run: (§2)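 Diabetic db/db or ob/ob mice dosed orally once daily for 4 days. Plasma glucose and insulin reported as percent change from a vehicle-treated group. 4-6 mice per group. Significance set at p < 0.05 or p < 0.01 versus vehicle; NS means generally less than -15% change.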

[3] = test system: Mus musculus; assay: Evaluated in vivo for their ability to decrease plasma glucose levels in diabetic C57BL/KsJ ob/ob mouse at a dose 100 mg/kg/day. **p indicates <0.01; assay type: functional; how it was run: as §2
[4] = target: T1, Tyrosine-protein phosphatase non-receptor type 1 (Rattus norvegicus, UniProt P20417); assay: Inhibition of PTPase activity in rat hepatic membrane at a concentration of 50 uM using pNPP as the substrate; assay type: cell membranes, Liver
T1 sequence (P20417 whole entry): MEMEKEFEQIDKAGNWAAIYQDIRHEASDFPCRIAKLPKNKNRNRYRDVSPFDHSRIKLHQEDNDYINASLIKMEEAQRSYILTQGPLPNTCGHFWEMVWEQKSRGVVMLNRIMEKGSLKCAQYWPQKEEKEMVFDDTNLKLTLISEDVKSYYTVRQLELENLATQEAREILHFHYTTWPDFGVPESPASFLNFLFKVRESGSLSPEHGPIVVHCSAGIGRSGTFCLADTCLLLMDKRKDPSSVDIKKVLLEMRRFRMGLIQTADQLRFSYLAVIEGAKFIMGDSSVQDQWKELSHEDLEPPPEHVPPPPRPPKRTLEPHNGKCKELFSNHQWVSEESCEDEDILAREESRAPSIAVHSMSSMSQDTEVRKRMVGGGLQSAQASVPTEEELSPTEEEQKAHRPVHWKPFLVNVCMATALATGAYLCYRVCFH
How it was run: (§3)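 Liver membranes from male Sprague-Dawley rats (100-150 g), about 30 µg protein per well. Preincubated 10 min at 37 °C with compound in 1.25% DMSO in 50 mM HEPES pH 7.4. Then 6.33 mM pNPP for 30 min at 37 °C, stopped with NaOH. p-Nitrophenol read at 410 nm. Run in triplicate. Reported as percent of untreated control.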

[5] = target: T2, Tyrosine-protein phosphatase non-receptor type 1 (Rattus norvegicus) (UniProt P20417); assay: Inhibition of PTPase activity using recombinant r-PTP1B as the enzyme and IR-triphosphopeptide as substrate at 50 uM
T2 sequence (whole entry): T1 sequence (P20417 whole entry)
How it was run: (§4)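 Rat recombinant PTP1B in 33 mM TRIS-HCl, 2 mM EDTA, 50 mM β-mercaptoethanol, pH 7.4 (about 1000-2000 nmol/min/mg). Preincubated 10 min at 37 °C with or without compound in HEPES buffer pH 7.4. Released phosphate read by malachite green-ammonium molybdate at 650 nm against a phosphate standard. Quadruplicates. IC50 by four-parameter logistic fit.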

[6] = target: T2, Tyrosine-protein phosphatase non-receptor type 1 (Rattus norvegicus); assay: Inhibition of PTPase (PTP1B) activity in rat hepatic membrane at 50 uM concentration, using pNPP as the substrate; assay type: cell membranes; conditions: Liver; how it was run: as §3
[7] = target: T1, Tyrosine-protein phosphatase non-receptor type 1; assay: Concentration required to inhibit PTPase activity, recombinant r-PTP1B as the enzyme at a concentration 2.5 uM.; how it was run: as §4
[8] = test system: Mus musculus; assay: Evaluated for their ability to decrease plasma insulin levels in mouse at a dose 100 mg/kg/day,**p indicates <0.01; assay type: functional; how it was run: as §1
[9] = test system: Mus musculus; assay: Evaluated in vivo for their ability to decrease plasma glucose levels in diabetic C57BL/KsJ ob/ob mouse at a dose 100 mg/kg/day,**p indicates <0.01; assay type: functional; how it was run: as §1
[10] = test system: Mus musculus; assay: Evaluated in vivo for their ability to decrease plasma glucose levels in diabetic C57BL/KsJ ob/ob mouse at a dose 100 mg/kg/day *p indicates <0.05; assay type: functional; how it was run: as §2
[11] = test system: Mus musculus; assay: Evaluated for their ability to decrease plasma insulin levels in mouse at a dose 100 mg/kg/day, *p indicates <0.05; assay type: functional; how it was run: as §2
[12] = target: T1, Tyrosine-protein phosphatase non-receptor type 1; assay: Inhibition of PTPase activity using recombinant r-PTP1B as the enzyme and IR-triphosphopeptide as substrate; how it was run: as §4
[13] = test system: Mus musculus; assay: Evaluated for their ability to decrease plasma insulin levels in mouse at a dose 100 mg/kg/day.,**p indicates <0.01; assay type: functional; how it was run: as §1
[14] = test system: Mus musculus; assay: Evaluated in vivo for their ability to decrease plasma glucose levels in diabetic C57BL/KsJ ob/ob mouse at a dose 100 mg/kg/day.,**p indicates <0.01; assay type: functional; how it was run: as §1
[15] = target: T3, Tyrosine-protein phosphatase non-receptor type 1 (Homo sapiens) (UniProt P18031); assay: % inhibition of PTPase activity, recombinant Protein Tyrosine Phosphatase 1b as the enzyme at a concentration 50 uM.; how it was run: as §4
T3 sequence (whole entry): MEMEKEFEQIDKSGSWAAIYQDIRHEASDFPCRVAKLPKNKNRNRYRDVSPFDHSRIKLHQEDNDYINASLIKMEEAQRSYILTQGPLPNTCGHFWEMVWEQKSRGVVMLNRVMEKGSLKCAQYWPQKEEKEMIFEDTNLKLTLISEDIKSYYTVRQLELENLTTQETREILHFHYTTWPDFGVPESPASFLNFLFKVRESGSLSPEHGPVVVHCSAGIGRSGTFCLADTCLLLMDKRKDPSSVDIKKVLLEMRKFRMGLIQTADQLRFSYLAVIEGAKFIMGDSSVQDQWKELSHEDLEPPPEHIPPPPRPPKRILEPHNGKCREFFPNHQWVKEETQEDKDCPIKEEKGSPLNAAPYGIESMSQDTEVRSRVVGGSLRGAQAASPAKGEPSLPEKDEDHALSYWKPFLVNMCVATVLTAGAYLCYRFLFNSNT

[16] = test system: Mus musculus; assay: Evaluated in vivo for their ability to decrease plasma glucose levels in diabetic C57BL/KsJ ob/ob mouse at a dose 100 mg/kg/day, **p indicates <0.01; assay type: functional; how it was run: as §1
[17] = test system: Mus musculus; assay: Evaluated in vivo for their ability to decrease plasma glucose levels in diabetic C57BL/KsJ db/db mouse at a dose 100 mg/kg/day, *p indicates <0.05; assay type: functional; how it was run: as §1
[18] = test system: Mus musculus; assay: Evaluated for their ability to decrease plasma insulin levels in mouse at a dose 100 mg/kg/day, **p indicates <0.01; assay type: functional; how it was run: as §1
[19] = test system: Mus musculus; assay: Evaluated in vivo for their ability to decrease plasma glucose levels in diabetic C57BL/KsJ ob/ob mouse at a dose 10 mg/kg/day, *p indicates <0.05; assay type: functional; how it was run: as §1
[20] = test system: Mus musculus; assay: Evaluated for their ability to decrease plasma insulin levels in mouse at a dose 100 mg/kg/day.; assay type: functional; how it was run: as §1
[21] = test system: Mus musculus; assay: Evaluated in vivo for their ability to decrease plasma glucose levels in diabetic C57BL/KsJ db/db mouse at a dose 100 mg/kg/day; *p indicates <0.05; assay type: functional; how it was run: as §1
[22] = test system: Mus musculus; assay: Evaluated in vivo for their ability to decrease plasma glucose levels in diabetic C57BL/KsJ ob/ob mouse at a dose 100 mg/kg/day; **p indicates <0.01; assay type: functional; how it was run: as §1
[23] = test system: Mus musculus; assay: Evaluated in vivo for their ability to decrease plasma glucose levels in diabetic C57BL/KsJ ob/ob mouse at a dose 20 mg/kg/day; **p indicates <0.01; assay type: functional; how it was run: as §1
[24] = test system: Mus musculus; assay: Evaluated for their ability to decrease plasma insulin level at a dose of 20 mg/kg/day; **p indicates <0.01; assay type: functional; how it was run: as §1
[25] = target: T2, Tyrosine-protein phosphatase non-receptor type 1 (Rattus norvegicus); assay: Inhibition of PTPase activity using recombinant Protein-tyrosine phosphatase 1B as the enzyme and IR-triphosphopeptide as substrate at 50 uM
How it was run: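 Recombinant rat PTP1B (human 321-aa form assayed the same way), activity about 1000-2000 nmol/min/mg, preincubated with compound for 10 min at 37 °C in HEPES pH 7.4. The reaction is started with 50 µM triphosphorylated insulin receptor 1142-1153 dodecapeptide and run 30 min at 37 °C. Released phosphate read by malachite green-molybdate at 650 nm, in quadruplicate. Result is percent inhibition versus control.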

[26] = target: T2, Tyrosine-protein phosphatase non-receptor type 1 (Rattus norvegicus); assay: Inhibition of Protein-tyrosine phosphatase 1B activity in rat hepatic membrane at a concentration of 50 uM using pNPP as the substrate; assay type: cell membranes; conditions: Liver; how it was run: as §3

Inhibition % [4]: 71%
inhibition [5]: 7%
SMILES: C/C(=C\c1cccc(OCc2nc(-c3ccc(C(F)(F)F)cc3)oc2C)c1)Cn1oc(=O)[nH]c1=O
Decrease [1]: 28%
Decrease [2]: 36%
Decrease [3]: 37%

inhibition [6]: 62%
IC50 [7]: 25 µM
SMILES: C/C(=C\Cn1oc(=O)[nH]c1=O)c1cccc(OCC#Cc2cc(C(F)(F)F)cc(C(F)(F)F)c2)c1

SMILES: Cc1oc(-c2ccc(C(F)(F)F)cc2)nc1COc1cccc(/C(=C/Cn2oc(=O)[nH]c2=O)c2ccccc2)c1
Decrease [8]: 74%
Decrease [9]: 55%
inhibition [6]: 24%
inhibition [5]: 1.1%

inhibition [6]: Not significant
IC50 [12]: 3.8 µM
SMILES: C/C(=C\Cn1sc(=O)[nH]c1=O)c1cccc(OCc2nc(-c3ccc(C(F)(F)F)cc3)oc2C)c1
Decrease [10]: 29%
Decrease [11]: 26%

SMILES: CCCC/C(=C\Cn1oc(=O)[nH]c1=O)c1cccc(OCc2nc(-c3ccc(C(F)(F)F)cc3)oc2C)c1
Decrease [13]: 88%
Decrease [14]: 61%
inhibition [15]: 1.4%
inhibition [5]: 1.9%

SMILES: C/C(=C\Cn1oc(=O)[nH]c1=O)c1cccc(OCc2nc(-c3ccc(C(F)(F)F)cc3)oc2C)c1
Decrease [16]: 58%
Decrease [17]: 62%
Decrease [18]: 86%
Decrease [19]: 20%
inhibition [6]: 49%
inhibition [5]: 1.9%

SMILES: CC/C(=C\Cn1oc(=O)[nH]c1=O)c1cccc(OCc2nc(-c3ccc(C(F)(F)F)cc3)oc2C)c1
Decrease [20]: 80%
Decrease [21]: 63%
Decrease [22]: 71%
Decrease [23]: 32%
Decrease [24]: 32%
inhibition [25]: 90%
inhibition [26]: 57%
